Results from different studies.
Lines come from different studies, so protocols differ.
Target: Wee1-like protein kinase 2 (WEE2, Homo sapiens, UniProt P0C1S8)

Structure (SMILES)	effect on	method	concentration	remaining binding [%]
O=C(NCC1CCOCC1)c1n[nH]cc1NC(=O)c1c(F)cccc1F	binding	competition with immobilised ligand	1 µM	100
CNC(=O)c1ccc(Nc2ncc(C(F)(F)F)c(NCc3nccnc3N(C)S(C)(=O)=O)n2)cc1	cell-free assay	competition with immobilised ligand	0.1 µM	97
O=C(NCCCN1CCOCC1)c1ccc(Nc2nccc(-c3cc4ccccc4s3)n2)cc1	binding	competition with immobilised ligand	1 µM	86
NS(=O)(=O)c1cc(NC(=O)Cc2ccccc2)ccc1Oc1cccc(Cl)c1	cell-free assay	competition with immobilised ligand	1 µM	78
CNC(=O)[C@@H]1CC[C@@H](n2c(-c3ccc4cnccc4c3)nc3ccc(C(=O)NCc4cccc(C(N)=O)c4)cc32)C1	binding	competition with immobilised ligand	1 µM	100
C[C@H]1CCN(c2nccc(-c3cnn4ncccc34)n2)C1	binding	–	1 µM	100
O=C(NCCCN1CCOCC1)c1ccc(Nc2ncc(Cl)c(-c3ccc(Cl)s3)n2)cc1	binding	competition with immobilised ligand	1 µM	19
CN(C)c1nccc(-c2cnn3ncccc23)n1	binding	–	1 µM	100
COc1cnc(Nc2cccc(S(N)(=O)=O)c2)nc1N1CCN(c2ccccc2)C(=O)C1	binding	competition with immobilised ligand	1 µM	100
CCN1CCN(Cc2ccc(C(=O)Nc3ccc(C)c(Oc4ccc5c(c4)CC(=O)N5)c3)cc2C(F)(F)F)CC1	binding	competition with immobilised ligand	1 µM	100
C=CC(=O)N1CCC(C(=O)NCC(=O)N2CCN(c3nc(-c4cnc(N)nc4C(F)F)nc(N4CCOCC4)n3)CC2)CC1	binding	competition with immobilised ligand	1 µM	100
CN(C)c1ncc(F)c(-c2cnn3ncccc23)n1	binding	–	1 µM	98
O=C(c1ccc(Nc2nccc(-c3cc4ccccc4s3)n2)cc1)N1CCC(N2CCCC2)CC1	binding	competition with immobilised ligand	1 µM	65
O=C1CCc2cc(Nc3cc(OC4CCOCC4)c([N+](=O)[O-])cc3Cl)ccc2N1	cell-free assay	competition with immobilised ligand	1 µM	96
c1cncc(-c2cccc(Nc3nccc(NC4CCCCC4)n3)c2)c1	binding	competition with immobilised ligand	10 µM	100
c1cnn2ncc(-c3ccnc(N4CCC45COC5)n3)c2c1	binding	–	1 µM	76
FC(F)(F)c1ccc2c(c1)nc(-c1cccnc1)n2C1CC1	cell-free assay	competition with immobilised ligand	1 µM	100
N[C@@H]1CCN(c2nccc(-c3cnn4ncccc34)n2)C1	binding	–	1 µM	100
CNCc1ccccc1-c1csc([C@@H](C)Nc2nc(C)nc3cc(OC)c(OC)cc23)c1	cell-free assay	competition with immobilised ligand	1 µM	100
Cc1cnn2ncc(-c3ccnc(N(C)C)n3)c2c1	binding	–	1 µM	100
Cc1cc(-n2nc(Cc3cc(F)cc(C(F)(F)F)c3)nc2C)ccc1C(N)=O	cell-free assay	competition with immobilised ligand	1 µM	100
